Source: ChEMBL document CHEMBL1123808, “Synthesis of two glucagon antagonists: receptor binding, adenylate cyclase, and effects on blood plasma glucose levels” (J Med Chem, 1987)
pIC50: −log10 of the molar value. Blank lines part the entries; values can stand above or below the compound they belong to.

Experiments:
Rattus norvegicus [1] = species: Rattus norvegicus; test: Ability to displace [125I]glucagon was determined; type: functional
Summary of the method: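 Rat liver plasma membranes (male Sprague-Dawley; 50 μg protein/0.5 mL) in Tris-HCl 25 mM pH 7.5 with 1% BSA, incubated with [125I]glucagon (100 000 cpm, 25 fmol) and unlabelled peptide at various concentrations for 10 min at 30 °C. Then iced, filtered and washed, and filter radioactivity counted. Nonspecific binding taken with 1 μM unlabelled glucagon. Triplicates, repeated two or three times. IC50 from displacement curves.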

Rattus norvegicus [2] = species: Rattus norvegicus; test: Compound tested for the inhibition of glucagon-mediated hyperglycemia in rats; type: functional; set-up: scale not given: the % may be the effect or the level left
Summary of the method: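 Normal male Wistar rats under pentobarbital, femoral vein and artery catheterised. At time 0, glucagon 1 μg/kg and an excess of analogue were given together in the same 0.5 mL buffer bolus. Plasma glucose followed over 50 min as change from basal. Mean of 4-6 animals.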

Rattus norvegicus [3] = species: Rattus norvegicus; test: Binding affinity against glucagon receptor was determined in rat by using adenylate cyclase assay; type: functional
Rattus norvegicus [4] = test: Compound tested for the increase in blood glucose level in rats at a dose of 1 ug/kg in 10 min; type: functional, organism-based
Summary of the method: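 Male Wistar rats (250-400 g), fed ad libitum, under pentobarbital (70 mg/kg) at 36-37 °C. Peptide given as a femoral-vein bolus in 0.5 mL NaCl 145 mM/Na2CO3 2 mM/0.25% BSA. Plasma glucose from femoral-artery samples at 0, 2, 5, 10, 20, 30, 40, 50 min, expressed as change from each rat's basal level. Buffer-only controls run. n = 4-6.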

pIC50 (Rattus norvegicus [1]): 7.89
Compound: CSCC[C@H](NC(=O)[C@H](CC(C)C)NC(=O)[C@H](Cc1c[nH]c2ccccc12)NC(=O)[C@H](CCC(N)=O)NC(=O)[C@@H](NC(=O)[C@H](Cc1ccccc1)NC(=O)[C@H](CCC(=O)O)NC(=O)[C@H](CCC(N)=O)NC(=O)[C@H](C)NC(=O)[C@H](CCCCN)NC(=O)[C@H](CCCCN)NC(=O)[C@H](CO)NC(=O)[C@H](CC(=O)O)NC(=O)[C@H](CC(C)C)NC(=O)[C@H](Cc1ccc(O)cc1)NC(=O)[C@H](CCCNC(=N)N)NC(=O)[C@H](CO)NC(=O)[C@H](Cc1cc(I)c(O)c(I)c1)NC(=O)[C@H](CC(=O)O)NC(=O)[C@H](CO)NC(=O)[C@@H](NC(=O)[C@H](Cc1ccccc1)NC(=O)[C@H](Cc1ccc(O)cc1)NC(=O)[C@@H](Cc1ccccc1)NC(=O)[C@H](CCC(N)=O)NC(=O)[C@H](CO)NC(=O)[C@@H](N)Cc1c[nH]cn1)[C@@H](C)O)C(C)C)C(=O)N[C@@H](CC(N)=O)C(=O)N[C@H](C(=O)O)[C@@H](C)O [listing 1 of 2 here]

Compound: CSCC[C@H](NC(=O)[C@H](CC(C)C)NC(=O)[C@H](Cc1c[nH]c2ccccc12)NC(=O)[C@H](CCC(N)=O)NC(=O)[C@@H](NC(=O)[C@H](Cc1ccccc1)NC(=O)[C@H](CCC(=O)O)NC(=O)[C@H](CCC(N)=O)NC(=O)[C@H](C)NC(=O)[C@H](CCCCN)NC(=O)[C@H](CCCCN)NC(=O)[C@H](CO)NC(=O)[C@H](CC(=O)O)NC(=O)[C@H](CC(C)C)NC(=O)[C@H](Cc1ccc(O)cc1)NC(=O)[C@H](CCCNC(=N)N)NC(=O)[C@H](CO)NC(=O)[C@H](Cc1cc(I)c(O)c(I)c1)NC(=O)[C@H](CC(=O)O)NC(=O)[C@H](CO)NC(=O)[C@@H](NC(=O)[C@H](Cc1ccccc1)NC(=O)[C@H](Cc1ccc(O)cc1)NC(=O)[C@@H](Cc1ccccc1)NC(=O)[C@H](CCC(N)=O)NC(=O)[C@H](CO)NC(=O)[C@@H](N)Cc1c[nH]cn1)[C@@H](C)O)C(C)C)C(=O)N[C@@H](CC(N)=O)C(=O)N[C@H](C(=O)O)[C@@H](C)O [listing 2 of 2 here]
Activity (Rattus norvegicus [2]): 50%

Compound: GLUCAGON [listing 1 of 2 here]
pIC50 (Rattus norvegicus [1]): 8.17

Compound: GLUCAGON [listing 2 of 2 here]
ED50 (Rattus norvegicus [3]): 9.6 nM | Activity (Rattus norvegicus [4]): 95.1 mg/dL
